Only some compounds are listed: those with a hit (about 5.9% of all), similar ones and a draw of the others.
IDH1 mut inh: blocks human IDH1 R132H reductase activity | AID 624101 | diaphorase/resazurin fluorescence, 60 min | actives 0.18% (n = 70,000) | O75874 | inhibition, % at 10 µM; in the data active means inhibition above about 34%; inconclusive means no clear call, values can overlap the other calls; inactive means below about 11%;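 further: 0% = DMSO and 100% = no enzyme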
T cruzi growth-1: blocks T. cruzi growth in NIH3T3 culture; actives 5.9% (n = 77,000); inhibition, % at 8.34 µM; T. cruzi beta-gal in NIH3T3, GalScreen luminescence, 90 h;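 active means mean inhibition above about 93%, with at least 55% of replicates each passing it, limit read from the data, passing the limit was not always enough; inconclusive means only one of those two conditions holds; inactive means neither condition holds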
Pf Dd2 growth: blocks growth of Plasmodium falciparum Dd2 parasites; actives 2.3% (n = 94,000); AID 1159554; activity change, % at 10 µM; P. falciparum Dd2 growth, SYBR Green, 72 h; active compounds read low; in the data active means activity change below about -80%; inconclusive means no clear call, values can overlap the other calls
KDM4C inh: blocks human GASC-1 (KDM4C) demethylase activity | GST-KDM4C 2-372, H3K9me3 peptide, LANCE TR-FRET | actives 0.15% (n = 96,000) | inhibition, % at 12.5 µM;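 active means mean replicate inhibition above about 25%, with at least 55% of replicates also reaching it, limit read from the data, passing the limit was not always enough; inconclusive means only one of those two conditions met; inactive means neither condition met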
Target sequence (Q9H3R0 2-372 limits assumed): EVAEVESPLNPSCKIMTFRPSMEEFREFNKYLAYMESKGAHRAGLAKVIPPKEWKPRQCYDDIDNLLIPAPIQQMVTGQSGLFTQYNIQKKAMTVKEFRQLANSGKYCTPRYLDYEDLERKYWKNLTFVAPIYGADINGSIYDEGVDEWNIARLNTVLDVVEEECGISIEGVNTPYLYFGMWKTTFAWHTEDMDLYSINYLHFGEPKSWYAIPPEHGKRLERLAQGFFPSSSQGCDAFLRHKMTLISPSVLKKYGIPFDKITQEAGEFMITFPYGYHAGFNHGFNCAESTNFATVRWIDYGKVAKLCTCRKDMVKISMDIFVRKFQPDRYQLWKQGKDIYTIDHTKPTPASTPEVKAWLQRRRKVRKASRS
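System – N-terminal GST-fused human GASC-1 (KDM4C) fragment, residues 2-372 · Input – enzyme final amount 10 nM · Technique – LANCE TR-FRET, Eu antibody, ULight-streptavidin, EDTA, ex 340 nm, em 618/671 nm · Medium – HEPES buffer, pH 7.5, plus ascorbate · Incubation – enzyme reaction 30 min, then detection 60 min, both room temperature · Reagent – H3K9me3 peptide with Fe(II)/2OG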
T cruzi growth-2: Trypanosoma cruzi proliferation inhibition; shares compounds with T cruzi growth-1; T. cruzi beta-gal in NIH3T3, GalScreen luminescence, 90 h; inhibition, % at 8.35 µM; actives 72% (n = 5,600); AID 651739;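 active means mean replicate inhibition above about 95% and at least 55% of replicates individually reaching it, limit read from the data; inconclusive means only one of the two criteria is met; inactive means neither criterion is met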
T cruzi growth-3: blocks T. cruzi growth in NIH3T3 host cells. shares compounds with T cruzi growth-1. T. cruzi beta-gal in NIH3T3, GalScreen luminescence, 90 h. inhibition, % at 2.09 µM. actives 21% (n = 5,600). AID 651740;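 active means mean inhibition above about 95%, with at least 55% of replicates also reaching it, limit read from the data; inconclusive means meets just one of the two conditions; inactive means meets neither condition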;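 further: plate controls were neutral control median for no effect and positive control median for full effect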
3T3 cytotox: kills mouse NIH/3T3 fibroblasts | shares compounds with T cruzi growth-1 | NIH/3T3 viability, CellTiter-Glo ATP luminescence, 90 h | cytotoxicity (signal decrease), % at 8.35 µM | actives 14% (n = 5,600) | AID 651742;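 active means mean signal decrease across replicates above about 35% based on untreated-well scatter, with enough replicates individually passing, limit read from the data; inconclusive means no rule stated though some were filed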;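 further: 0% = median of neutral control wells and 100% = median of positive control wells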
NIH3T3 tox 2: NIH/3T3 (mouse) viability loss; actives 56% (n = 5,600); inhibition, % at 24.9 µM; shares compounds with T cruzi growth-1; NIH/3T3 viability, CellTiter-Glo ATP luminescence, 90 h;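 active means mean loss of cell viability signal at or above a set limit, and enough replicates individually reaching it; inconclusive means meets only the mean limit or only the replicate share; inactive means meets neither condition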;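 further: 0% = median of neutral control wells and 100% = median of positive control wells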
Starred values were filed as active, the others as inactive; ? = inconclusive; . = not tested or not shown; + = active, no number.

SMILES	IDH1 mut inh	T cruzi growth-1	Pf Dd2 growth	KDM4C inh	T cruzi growth-2	T cruzi growth-3	3T3 cytotox	NIH3T3 tox 2
CCCC#Cc1ccc([C@@H]2[C@@H](CO)N3CCCCN(C(=O)Cc4ccccn4)C[C@@H]23)cc1	.	110*	-55	1	?	57	22	13
O=C(Cc1ccccc1)N1CCCCN2[C@H](C1)[C@@H](c1ccc(C#CC3(O)CCCC3)cc1)[C@@H]2CO	.	15	-19	0	.	.	.	.
O=C(Cc1ccccn1)N1CCCCN2[C@H](CO)[C@H](c3ccc(-c4ccccc4)cc3)[C@@H]2C1	.	?	8	-1	103*	44	4	0
O=C(Cc1ccccc1)N1CC2(C1)[C@H](c1ccccc1)[C@@H](CO)N2Cc1cccc(F)c1	.	.	-28	0	.	.	.	.
COC(=O)[C@@H]1[C@@H](CO)[C@@H]2Cn3c(ccc(-c4ccccc4F)c3=O)[C@H]1N2CC1CCCC1	.	+	.	2	68	2	22	42*
O=C(Cc1ccccn1)N1CCCCN2[C@H](CO)[C@@H](c3ccc(-c4ccccc4)cc3)[C@H]2C1	.	-14	24	0	.	.	.	.
CN(C)CC#Cc1ccc([C@H]2[C@@H](CO)N3CCCCN(C(=O)Cc4ccccn4)C[C@H]23)cc1	.	61	7	1	.	.	.	.
C/C=C/c1ccc([C@@H]2[C@@H](CO)N3CCCCN(C(=O)Cc4cccnc4)C[C@H]23)cc1	.	52	16	0	.	.	.	.
O=C(Cc1ccccc1)N1CCCCN2[C@@H](CO)[C@H](c3ccc(C#CC4(O)CCCC4)cc3)[C@@H]2C1	.	109*	-28	0	102*	28	11	33*
COc1ccc(-c2ccc([C@H]3[C@H](CO)N4CCCCN(C(=O)Cc5ccccc5)C[C@@H]34)cc2)cc1	.	108*	-10	-1	107*	81	11	106*
CN(C)CC#Cc1ccc([C@@H]2[C@@H](CO)N3CCCCN(C(=O)Cc4ccccn4)C[C@@H]23)cc1	.	91	-4	3	.	.	.	.
O=C(Cc1cccnc1)N1CCCCN2[C@H](CO)[C@H](c3ccc(C#CC4CCCC4)cc3)[C@@H]2C1	.	111*	2	0	89	44	34	78*
COc1ccc(CC2(CCc3ccncc3)C(=O)NC(=O)N(c3ccc(Cl)cc3)C2=O)cc1OC (centres undefined)	1	.	.	.	.	.	.	.
Cc1ccc(OC(=O)N(C)C[C@H]2OCc3ccccc3-c3c(n(C)c4ccccc34)C(=O)N([C@@H](C)CO)C[C@@H]2C)cc1	.	.	-30	-4	.	.	.	.
O=C(Cc1ccccn1)N1CCCCN2[C@H](CO)[C@@H](c3ccc(C#Cc4ccccc4)cc3)[C@@H]2C1	.	30	-70	0	.	.	.	.
N[C@H](CO)Cc1ccccc1	0	.	.	.	.	.	.	.
COC(=O)c1cc2c(cn1)[nH]c1ccccc12	-1	.	.	.	.	.	.	.
COc1ccc(-c2ccc([C@@H]3[C@@H](CO)N4CCCCN(C(=O)Cc5ccncc5)C[C@H]34)cc2)cc1	.	55	-47	1	.	.	.	.
O=C(Cc1ccccn1)N1CCCCN2[C@@H](CO)[C@@H](c3ccc(-c4ccccc4)cc3)[C@@H]2C1	.	113*	-21	1	?	68	-9	15
COc1ccc2c(c[n+](C)c3c4cc5c(cc4ccc23)OCO5)c1OC	101*	.	.	.	.	.	.	.
O=C(O)[C@H]1[C@H](CO)[C@H]2Cn3c(ccc(-c4ccccc4)c3=O)[C@@H]1N2CC1CCCCC1	.	92	-7	-1	.	.	.	.
Cc1ccc(OC(=O)N(C)C[C@@H]2OCc3ccccc3-c3c(n(C)c4ccccc34)C(=O)N([C@@H](C)CO)C[C@H]2C)cc1	.	.	-83*	-3	.	.	.	.
O=C(Cc1ccccn1)N1CCCCN2[C@H](C1)[C@@H](c1ccc(C#Cc3ccccc3)cc1)[C@@H]2CO	.	99*	-56	-1	105*	51	41*	104*
COc1ccc(C#Cc2ccc([C@@H]3[C@H](CO)N4CCCCN(C(=O)Cc5ccncc5)C[C@@H]34)cc2)cc1	.	112*	-71	0	103*	86	15	104*
Cc1ccccc1-c1ccc([C@H]2[C@@H](CO)N3CCCCN(C(=O)Cc4ccccn4)C[C@@H]23)cc1	.	103*	6	1	97*	85	23	?
SMILES	IDH1 mut inh	T cruzi growth-1	Pf Dd2 growth	KDM4C inh	T cruzi growth-2	T cruzi growth-3	3T3 cytotox	NIH3T3 tox 2
Cc1ccccc1-c1ccc([C@H]2[C@H]3CN(C(=O)Cc4ccccn4)CCCCN3[C@H]2CO)cc1	.	?	-11	-1	51	-1	-17	8
Cc1cccc(S(=O)(=O)N2[C@@H]3c4ccc(-c5ccc(F)cc5)c(=O)n4C[C@H]2[C@H](CO)[C@H]3C(=O)O)c1	.	0	.	-1	.	.	.	.
COCC#Cc1ccc([C@@H]2[C@H]3CN(C(=O)Cc4ccccn4)CCCCN3[C@H]2CO)cc1	.	90	-12	-2	.	.	.	.
CCCC#Cc1ccc([C@H]2[C@H]3CN(C(=O)Cc4ccccn4)CCCCN3[C@H]2CO)cc1	.	119*	-10	-1	90	41	-3	23
O=C(Cc1cccnc1)N1CCCCN2[C@@H](CO)[C@H](c3ccc(/C=C/c4ccccc4)cc3)[C@@H]2C1	.	105*	8	0	104*	73	?	104*
COc1cccc(-c2ccc([C@H]3[C@@H](CO)N4CCCCN(C(=O)Cc5ccncc5)C[C@H]34)cc2)c1	.	107*	-39	-1	110*	61	20	48*
CC(C)c1cc2c(cc1O)[C@@]1(C)CCCC(C)(C)[C@@H]1CC2O (some centres undefined)	0	.	.	.	.	.	.	.
COC(=O)[C@H]1[C@H](CO)[C@H]2Cn3c(ccc(C4=CCCCC4)c3=O)[C@@H]1N2Cc1ccccn1	.	101*	8	4	-20	-4	-4	4
COP(=S)(OC)SCn1nnc2ccccc2c1=O	1	.	.	.	.	.	.	.
O=C(Cc1cccnc1)N1CCCCN2[C@H](CO)[C@H](c3ccc(/C=C/c4ccccc4)cc3)[C@@H]2C1	.	119*	8	0	114*	102*	?	79*
O=C(Cc1ccccn1)N1CCCCN2[C@H](CO)[C@@H](c3ccc(C#Cc4ccccc4)cc3)[C@H]2C1	.	106*	-34	1	97*	41	41*	106*

Compound activity from PubChem.
